Assay [1] deals with T1, Liver carboxylesterase 1 (Oryctolagus cuniculus, UniProt P12337).
T1 sequence (P12337 whole entry): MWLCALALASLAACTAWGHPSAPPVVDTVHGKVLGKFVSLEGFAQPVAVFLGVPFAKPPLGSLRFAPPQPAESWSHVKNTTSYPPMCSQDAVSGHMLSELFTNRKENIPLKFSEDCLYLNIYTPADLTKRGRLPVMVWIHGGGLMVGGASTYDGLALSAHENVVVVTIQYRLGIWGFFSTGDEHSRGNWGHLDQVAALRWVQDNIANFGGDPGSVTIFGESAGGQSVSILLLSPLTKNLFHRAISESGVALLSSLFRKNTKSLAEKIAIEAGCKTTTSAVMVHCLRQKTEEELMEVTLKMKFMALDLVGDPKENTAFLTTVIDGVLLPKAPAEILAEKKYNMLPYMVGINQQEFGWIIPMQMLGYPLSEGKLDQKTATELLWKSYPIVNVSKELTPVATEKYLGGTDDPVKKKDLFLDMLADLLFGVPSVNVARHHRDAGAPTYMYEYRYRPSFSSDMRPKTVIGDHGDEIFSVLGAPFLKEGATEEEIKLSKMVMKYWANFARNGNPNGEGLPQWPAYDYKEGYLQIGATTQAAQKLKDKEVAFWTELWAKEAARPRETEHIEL
As to the kind of experiment: Inhibition constant against rabbit liver carboxylesterase using 4-MUA (4-methylumbelliferone acetate). In outline: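 Pure enzyme (hCE1 or rabbit CE) was incubated with 0.75 mM 4-methylumbelliferone acetate in 50 mM Hepes, pH 7.4. 4-Methylumbelliferone release was read fluorimetrically (excitation 365 nm, emission 460 nm) over 1 min, where the rate was linear. Inhibitor dilution series were run, and Ki was obtained by fitting fractional inhibition to a partially competitive inhibition equation.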

Assay [2] addresses T1, Liver carboxylesterase 1. As to the kind of experiment: Inhibition constant against rabbit liver carboxylesterase (rCE) using nitrophenyl acetate (o-NPA) as substrate. In outline: (§1)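 Pure rCE prepared per earlier work. Spectrophotometric multiwell assay with 3mM o-NPA. Inhibitor and substrate were dispensed first, then enzyme was added. A420 was read every 15 s for 5 min and compared with no-inhibitor wells. Inhibitor range started at 1 pM. Duplicates, with 50 µM BNPP and DMSO/no-enzyme controls. Ki came from a partially competitive inhibition equation fit.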

Assay [3] addresses T2, Liver carboxylesterase 1 (Homo sapiens, UniProt P23141).
T2 sequence (P23141 whole entry): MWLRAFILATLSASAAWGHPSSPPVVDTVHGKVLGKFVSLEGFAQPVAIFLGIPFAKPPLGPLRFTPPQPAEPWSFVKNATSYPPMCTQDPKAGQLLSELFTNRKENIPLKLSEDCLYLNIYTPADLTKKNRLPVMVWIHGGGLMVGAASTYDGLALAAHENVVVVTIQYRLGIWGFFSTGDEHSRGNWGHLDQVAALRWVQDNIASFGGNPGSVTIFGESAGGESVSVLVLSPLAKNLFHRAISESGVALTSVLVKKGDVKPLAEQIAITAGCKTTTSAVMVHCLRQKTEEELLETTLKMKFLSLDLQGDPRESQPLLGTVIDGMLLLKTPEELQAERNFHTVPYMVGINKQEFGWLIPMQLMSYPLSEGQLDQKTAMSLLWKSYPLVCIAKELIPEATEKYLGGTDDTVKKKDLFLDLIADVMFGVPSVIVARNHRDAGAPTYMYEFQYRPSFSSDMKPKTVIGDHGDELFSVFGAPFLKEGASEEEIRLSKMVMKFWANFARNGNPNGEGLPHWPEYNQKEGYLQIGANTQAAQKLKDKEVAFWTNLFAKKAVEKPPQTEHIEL
Kind of assay: Inhibition constant against human liver carboxylesterase 1 using o-NPA (nitrophenyl acetate). In outline: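 Purified hCE1 was assayed in multiwell plates with 3 mM o-nitrophenyl acetate, with enzyme added last. Absorbance change at 420 nm was read every 15 s for 5 min and compared with no-inhibitor wells. Inhibitor concentrations started at 1 pM, and assays were run in duplicate with 50 µM BNPP and DMSO/no-enzyme controls. Ki came from fitting to a partially competitive inhibition equation.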

Assay [4] deals with T2, Liver carboxylesterase 1. Kind of assay: Inhibition constant against human liver carboxylesterase 1 using 4-MUA (4-methylumbelliferone acetate). In outline:
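Pure enzyme (hCE1 or rabbit CE) was incubated with 0.75 mM 4-methylumbelliferone acetate in 50 mM Hepes, pH 7.4. Inhibitor dilution series were run, and Ki was obtained by fitting fractional inhibition to a partially competitive inhibition equation.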

The target in assay [5] is T1, Liver carboxylesterase 1. As to the kind of experiment: Inhibition constant against rabbit liver carboxylesterase using CPT-11. In outline: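 Purified rabbit CE was used with CPT-11 as the substrate. CPT-11 and SN-38 were quantified by HPLC with fluorescence detection.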
Assay [6] has as its target T2, Liver carboxylesterase 1. Kind of assay: Inhibition constant against human liver carboxylesterase 1 (hCE1) using nitrophenyl acetate (o-NPA) as substrate.
The target of assay [7] is T1, Liver carboxylesterase 1. Kind of assay: Inhibition constant against rabbit liver carboxylesterase using o-NPA (nitrophenyl acetate). In outline: as §1

Consider `Cc1ccc(C(=O)C(=O)c2ccccc2)cc1[N+](=O)[O-]`, for which the Ki in assay [1] is 4 nM; in assay [2] it was 11.9 nM; in assay [3], 295 nM; in assay [4] it was 7.5 nM; in assay [5], 24.1 nM.

On to `O=C(C(=O)c1ccc(Cl)cc1)c1ccc(Cl)cc1`, for which the Ki in assay [1] was 1.3 nM; in assay [2], 9.5 nM; in assay [6], 182 nM; in assay [3], 182 nM; in assay [4], 1.6 nM; in assay [5], 43 nM. In addition, the affinity in assay [7], expressed as Ki, was 9.5 nM.

For the compound `O=C(C(=O)c1ccc(Cl)cc1)c1ccccc1`, the Ki in assay [1] is 1.7 nM; in assay [2] it was 23.9 nM; in assay [3], 47.4 nM; in assay [4], 5.4 nM; in assay [5], 52.5 nM.

`Cc1ccc(C(=O)C(=O)c2ccccc2)cc1C`: the Ki is 4.4 nM in assay [1]; 108 nM in assay [2]; 99.1 nM in assay [3]; 18.8 nM in assay [4]; 240 nM in assay [5].

As for `O=C(C(=O)c1ccc(Br)cc1)c1ccc(Br)cc1`, the Ki in assay [1] is 0.17 nM; in assay [2] it was 4.1 nM; in assay [4], 0.029 nM; in assay [5], 25 nM.

For `O=C(C(=O)c1ccc(C(=O)C(=O)c2ccccc2)cc1)c1ccccc1`, the Ki in assay [1] turned out to be 2.1 nM; in assay [2], 6.1 nM; in assay [5], 14.1 nM.

The values are drawn from ChEMBL document CHEMBL1143603, “Identification and characterization of novel benzil (diphenylethane-1,2-dione) analogues as inhibitors of mammalian carboxylesterases” (J Med Chem, 2005).
